Measured values as given in ChEMBL document CHEMBL4382245, “Balancing reactivity and antitumor activity: heteroarylthioacetamide derivatives as potent and time-dependent inhibitors of EGFR” (Eur J Med Chem, 2019).

Experiments:
[1] = Cysteine reactivity in pH 10 CAPS buffer assessed as half life for cysteine-compound adduct formation at 10 uM after 24 hrs in presence of 100 molar excess cysteine by LC-MS analysis
In short: (§1)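 Compound at 10 µM added to freshly prepared 1 mM cysteine (1:100) in 50 mM CAPS pH 10, ionic strength 0.15 M with KCl; 37 °C; Cys-conjugate measured after 24 h by LC-MS in MRM mode. Half-life from LC-MS; conjugate peak area scaled to the 2-chloroacetamide conjugate set at 10,000.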

[2] = Drug uptake in human A549 cells at 1 uM incubated for 1 hr followed by compound washout and measured after 8 hrs by LC-MS analysis; format: ADME, cell-based; conditions: a549, 1 h
In short: (§2)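 A549 cells plated at 1,000,000 per 25 cm2 dish, dosed after 24 h at 1 µM final (0.1% DMSO), 1 h at 37 °C. Harvested at once or 8 h after three washes with fresh medium. Ethanol extraction, LC-MS quantitation as pmol/mg protein (Bradford), converted to µM using 4 µL cell volume per mg protein. Mean ± SD, three experiments.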

[3] = test system: Epidermal growth factor receptor (Homo sapiens), P00533 [L858R,T790M]; conditions: NCI-H1975, at 0.1 µM
[4] = Drug uptake in human A549 cells at 1 uM after 1 hr by LC-MS analysis; format: ADME, cell-based; conditions: a549, 1 h; in short: as §2
[5] = biological target: T1, Epidermal growth factor receptor (Homo sapiens, UniProt P00533)
[6] = biological target: T1, Epidermal growth factor receptor; conditions: A549, at 1 µM
A549 = assay: Ratio of drug uptake in human A549 cells at 1 uM measured after 1 hr to drug uptake in human A549 cells at 1 uM incubated for 1 hr followed by compound washout and measured after 8 hrs; format: ADME, cell-based; conditions: a549, 1 µM; in short: as §2
NCI-H1975 = assay: cells; format: functional, cell-based; conditions: Homo sapiens, NCI-H1975, 72 h
[7] = test system: Epidermal growth factor receptor (Homo sapiens), P00533 [L858R,T790M]; conditions: NCI-H1975, at 1 µM
[8] = biological target: T1, Epidermal growth factor receptor; assay: Inhibition of wild type EGFR autophosphorylation in human A549 cells by Western blot analysis; format: cell-based
[9] = biological target: T1, Epidermal growth factor receptor; conditions: A549, at 1 µM; remark: listed apart in the source
[10] = Cysteine reactivity in pH 10 CAPS buffer assessed as peak area for cysteine-compound adduct formation at 10 uM after 24 hrs in presence of 100 molar excess cysteine by LC-MS analysis relative to 2-chloro-N-(4-((3-chloro-4-fluorophenyl)amino)-7-ethoxyquinazolin-6-yl)acetamide; in short: as §1

T1 sequence (P00533 whole entry): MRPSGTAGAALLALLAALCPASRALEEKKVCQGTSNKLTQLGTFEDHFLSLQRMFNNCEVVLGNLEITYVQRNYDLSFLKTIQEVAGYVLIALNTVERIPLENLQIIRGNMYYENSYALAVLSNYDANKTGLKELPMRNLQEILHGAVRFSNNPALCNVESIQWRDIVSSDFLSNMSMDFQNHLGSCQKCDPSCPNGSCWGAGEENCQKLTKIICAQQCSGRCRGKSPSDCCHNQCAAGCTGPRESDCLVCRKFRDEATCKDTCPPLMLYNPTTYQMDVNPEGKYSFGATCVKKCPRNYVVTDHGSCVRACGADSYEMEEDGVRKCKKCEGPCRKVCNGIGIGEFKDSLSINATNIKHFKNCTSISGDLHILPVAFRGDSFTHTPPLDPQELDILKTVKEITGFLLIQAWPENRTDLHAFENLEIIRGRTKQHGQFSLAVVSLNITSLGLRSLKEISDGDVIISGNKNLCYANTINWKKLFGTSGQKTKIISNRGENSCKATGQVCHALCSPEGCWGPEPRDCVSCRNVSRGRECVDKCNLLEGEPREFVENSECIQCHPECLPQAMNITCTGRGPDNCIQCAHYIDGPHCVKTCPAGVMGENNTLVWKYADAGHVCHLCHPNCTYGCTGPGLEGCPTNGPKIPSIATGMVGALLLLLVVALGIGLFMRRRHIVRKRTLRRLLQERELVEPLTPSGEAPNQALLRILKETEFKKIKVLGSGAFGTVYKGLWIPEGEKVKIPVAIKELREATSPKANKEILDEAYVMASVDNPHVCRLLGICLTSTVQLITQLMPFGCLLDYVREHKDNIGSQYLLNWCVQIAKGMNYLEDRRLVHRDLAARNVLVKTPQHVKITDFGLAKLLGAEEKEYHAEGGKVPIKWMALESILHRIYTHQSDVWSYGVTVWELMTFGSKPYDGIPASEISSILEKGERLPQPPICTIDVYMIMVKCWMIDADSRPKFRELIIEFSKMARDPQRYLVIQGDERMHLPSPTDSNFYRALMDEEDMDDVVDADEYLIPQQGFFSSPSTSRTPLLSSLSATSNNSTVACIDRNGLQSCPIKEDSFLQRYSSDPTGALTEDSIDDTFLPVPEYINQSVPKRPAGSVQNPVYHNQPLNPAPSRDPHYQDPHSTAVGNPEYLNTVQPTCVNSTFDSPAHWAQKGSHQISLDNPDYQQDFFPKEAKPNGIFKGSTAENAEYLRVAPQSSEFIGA
Epidermal growth factor receptor (Homo sapiens), P00533 [L858R,T790M], sequence (P00533 whole entry T790M/L858R, looked up): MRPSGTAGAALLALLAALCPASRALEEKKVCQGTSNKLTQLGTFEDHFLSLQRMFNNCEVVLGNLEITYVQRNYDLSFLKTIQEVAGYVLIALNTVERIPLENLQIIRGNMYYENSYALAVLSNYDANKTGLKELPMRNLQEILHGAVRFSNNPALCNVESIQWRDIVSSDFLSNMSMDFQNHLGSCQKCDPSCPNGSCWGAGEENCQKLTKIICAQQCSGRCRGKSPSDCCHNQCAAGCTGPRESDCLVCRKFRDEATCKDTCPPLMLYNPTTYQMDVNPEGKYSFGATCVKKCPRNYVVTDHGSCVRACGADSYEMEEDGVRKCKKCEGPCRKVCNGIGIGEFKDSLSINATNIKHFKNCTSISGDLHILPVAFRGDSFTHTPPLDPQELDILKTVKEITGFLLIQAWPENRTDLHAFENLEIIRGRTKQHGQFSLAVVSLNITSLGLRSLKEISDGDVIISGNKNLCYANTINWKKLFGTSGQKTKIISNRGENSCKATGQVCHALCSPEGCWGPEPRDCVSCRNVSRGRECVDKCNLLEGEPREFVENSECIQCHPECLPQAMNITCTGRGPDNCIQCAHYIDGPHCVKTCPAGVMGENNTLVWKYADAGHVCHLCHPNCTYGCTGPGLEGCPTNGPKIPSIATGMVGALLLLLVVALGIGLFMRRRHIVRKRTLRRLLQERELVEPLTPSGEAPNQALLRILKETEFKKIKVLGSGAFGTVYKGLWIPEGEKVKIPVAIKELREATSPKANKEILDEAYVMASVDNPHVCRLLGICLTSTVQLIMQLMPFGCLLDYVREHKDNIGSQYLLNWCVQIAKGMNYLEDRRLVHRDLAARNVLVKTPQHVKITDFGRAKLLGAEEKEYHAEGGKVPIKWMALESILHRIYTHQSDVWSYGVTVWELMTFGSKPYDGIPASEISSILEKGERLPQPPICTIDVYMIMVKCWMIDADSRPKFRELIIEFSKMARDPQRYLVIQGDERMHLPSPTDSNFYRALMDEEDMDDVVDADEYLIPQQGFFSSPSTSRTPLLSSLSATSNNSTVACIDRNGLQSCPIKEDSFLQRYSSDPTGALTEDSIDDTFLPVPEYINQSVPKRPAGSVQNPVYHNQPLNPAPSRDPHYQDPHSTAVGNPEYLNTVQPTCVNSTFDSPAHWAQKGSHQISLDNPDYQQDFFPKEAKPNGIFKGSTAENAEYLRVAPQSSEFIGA

| T1/2 [1] [h] | Drug uptake [2] [µM] | inhibition [3] [%] | Drug uptake [4] [µM] | IC50 [5] [nM] | inhibition [6] [%] | Ratio (A549) | IC50 (NCI-H1975) [nM] | inhibition [7] [%] | IC50 [8] [nM] | inhibition [9] [%] | Activity [10] [a.u.] | SMILES |
| --- | --- | --- | --- | --- | --- | --- | --- | --- | --- | --- | --- | --- |
| > 24 | 1.1 | 0 | 132 | 0.34 | 77 | 120 | > 10000 | 0 | 27 | 90 |  | CCOc1cc2ncnc(Nc3ccc(F)c(Cl)c3)c2cc1NC(=O)CO |
| > 24 |  | 20 |  |  | 97 |  | 6100 | 16 | 44 | 97 | 5 | CCOc1cc2ncnc(Nc3ccc(F)c(Cl)c3)c2cc1NC(=O)COC(=O)c1c(C)cccc1C |
| > 24 |  | 0.5 |  |  | 89 |  | 8300 | 43 | 25 | 88 | 11 | CCOc1cc2ncnc(Nc3ccc(F)c(Cl)c3)c2cc1NC(=O)COC(=O)c1ccccc1 |
|  | 2.4 |  | 271 |  |  |  |  |  |  |  |  | COc1cc2ncnc(Nc3ccc(F)c(Cl)c3)c2cc1OCCCN1CCOCC1 [GEFITINIB] |
| 23.3 | < 0.05 | 27 | 5.8 | 0.52 | 75 |  | 3400 | 68 | 34 | 97 | 0.64 | CCOc1cc2ncnc(Nc3ccc(F)c(Cl)c3)c2cc1NC(=O)COC(C)=O |

| SMILES | T1/2 [1] [h] | Drug uptake [2] [µM] | inhibition [3] [%] | Drug uptake [4] [µM] | IC50 [5] [nM] | inhibition [6] [%] | Ratio (A549) | IC50 (NCI-H1975) [nM] | inhibition [7] [%] | IC50 [8] [nM] | inhibition [9] [%] | Activity [10] [a.u.] |
| --- | --- | --- | --- | --- | --- | --- | --- | --- | --- | --- | --- | --- |
| C=CC(=O)Nc1cc(Nc2nccc(-c3cn(C)c4ccccc34)n2)c(OC)cc1N(C)CCN(C)C [OSIMERTINIB] |  |  |  |  |  |  |  | […] |  |  |  |  |
